This is an account of results in ChEMBL document CHEMBL2424573 (J Med Chem, 2013).

Test [1] has as its system Human immunodeficiency virus 1. Description: Antiviral activity against multidrug-resistant HIV1 C harboring L10I/I15V/K20R/L24I/M36I/M46L/I54V/I62V/L63P/K70Q/V82A/L89M protease-encoding region mutant infected in human PHA-PBMC cells assessed as inhibition of p24 Gag protein production. The class given is functional, organism-based. To be noted: Human immunodeficiency virus 1, C. An outline of the steps: (§1)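 EC50 was determined against each clinical isolate and wild-type HIV-1ERS104pre. Assays were run in duplicate, and values are means (±1 standard deviation) of two or three independent experiments.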

Test [2] relates to Human immunodeficiency virus 1. As to the kind of experiment: Ratio of EC50 for wild type HIV1 ERS104pre to EC50 for multidrug-resistant HIV1 G harboring L10I/V11I/T12E/I15V/L19I/R41K/M46L/L63P/A71T/V82A/L90M protease-encoding region mutant. It is filed as functional.
The subject of test [3] is Human immunodeficiency virus 1. As to the kind of experiment: Antiviral activity against multidrug-resistant HIV1 TM harboring L10I/K14R/R41K/M46L/I54V/L63P/A71V/V82A/L90M/I93L protease-encoding region mutant infected in human PHA-PBMC cells assessed as inhibition of p24 Gag protein production. The class given is functional, organism-based. To be noted: Human immunodeficiency virus 1, TM. An outline of the steps:
as §1

Test [4] deals with Human immunodeficiency virus 1. Description: Ratio of EC50 for wild type HIV1 ERS104pre to EC50 for multidrug-resistant HIV1 C harboring L10I/I15V/K20R/L24I/M36I/M46L/I54V/I62V/L63P/K70Q/V82A/L89M protease-encoding region mutant. It is filed as functional.
Test [5] relates to Human immunodeficiency virus 1. As to the kind of experiment: Ratio of EC50 for wild type HIV1 ERS104pre to EC50 for multidrug-resistant HIV1 TM harboring L10I/K14R/R41K/M46L/I54V/L63P/A71V/V82A/L90M/I93L protease-encoding region mutant. It is filed as functional. An outline of the steps: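 Antiviral EC50 was measured against wild-type HIV-1ERS104pre and against multidrug-resistant isolates. The fold change is the EC50 for each isolate divided by the wild-type EC50. Assays were run in duplicate. Values are means (±1 standard deviation) from two or three independent experiments.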

Test [6] concerns Human immunodeficiency virus 1. As to the kind of experiment: Antiviral activity against wild type HIV1 ERS104pre infected in human PHA-PBMC cells assessed as inhibition of p24 Gag protein production. It is filed as functional, organism-based. To be noted: Human immunodeficiency virus 1, ERS104pre. An outline of the steps:
as §1

In test [7] the target is T1, Protease (Human immunodeficiency virus 1, UniProt Q9YQ12). Description: Inhibition of HIV1 protease.
Test [8] has as its system Human immunodeficiency virus 1. As to the kind of experiment: Antiviral activity against HIV1 LAV. It is filed as functional, organism-based. To be noted: Human immunodeficiency virus 1, LAV.
The subject of test [9] is Human immunodeficiency virus 1. As to the kind of experiment: Antiviral activity against HIV1 LAI infected in human MT2 cells by MTT assay. It is filed as functional, organism-based. The following applies: Human immunodeficiency virus 1, LAI. An outline of the steps: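 MT-2 human T-lymphoid cells (2 × 10^3) were exposed to 100 TCID50 of HIV-1LAI and cultured in the presence of protease inhibitor. IC50 was determined by MTT assay and reported as the mean of at least two experiments.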
Background: Tetrazolium assays rely on reduction of a dye to a coloured formazan, in cell work by metabolically active cells.

Test [10] has as its target T1, Protease. Description: Inhibition of HIV1 LAI protease by fluorescence assay.
Test [11] relates to Human immunodeficiency virus 1. As to the kind of experiment: Antiviral activity against multidrug-resistant HIV1 G harboring L10I/V11I/T12E/I15V/L19I/R41K/M46L/L63P/A71T/V82A/L90M protease-encoding region mutant infected in human PHA-PBMC cells assessed as inhibition of p24 Gag protein production. The class given is functional, organism-based. The following applies: Human immunodeficiency virus 1, G. An outline of the steps:
as §1

The test system of test [12] is Human immunodeficiency virus 1. As to the kind of experiment: Ratio of amprenavir EC50 to compound EC50 for wild type HIV-1 ERS104pre. The class given is functional.

The term EC50 denotes the concentration giving half of the maximal effect. A word on the Ki: it is a dissociation constant, usually derived from enzyme kinetics or from competition with a known ligand. Lower therefore signals tighter binding. A word on the IC50: it is the concentration that inhibits the measured activity by half. A lower IC50 goes with inhibition by little substance.

Where only a bound is given, the exact number is not on record here.

T1 sequence (Q9YQ12 whole entry): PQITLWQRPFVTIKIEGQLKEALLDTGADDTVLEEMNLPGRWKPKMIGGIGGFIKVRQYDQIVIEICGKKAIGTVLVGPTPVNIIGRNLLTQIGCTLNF

For `CC(C)CN(C[C@@H](O)[C@H](Cc1ccccc1)NC(=O)O[C@H]1CCOC1)S(=O)(=O)c1ccc(N)cc1`, the EC50 in [1] worked out at 325 nM; in [3], 448 nM; in test [6] it was 28 nM. The “Ratio EC50” value in test [2] is reported as 16; in test [4] it was 12; in [5], 16.
`COc1ccc(S(=O)(=O)N(CC(C)C)C[C@@H](O)[C@H](Cc2ccccc2)NC(=O)O[C@H]2CO[C@H]3O[C@@H]4OCC[C@@H]4[C@H]32)cc1`: at Protease [7], affinity was put at a Ki of 0.0059 nM. The molecule also had an IC50 in test [8] of 1.8 nM.
Molecule `COc1ccc(S(=O)(=O)N(CC(C)C)C[C@@H](O)[C@H](Cc2ccccc2)NC(=O)O[C@@H]2COC[C@@H]3O[C@H]4OCC[C@H]4[C@@H]32)cc1` registered an IC50 in [9] of 260 nM. This molecule also displayed a Ki at Protease [10] of 3.1 nM.
`COc1ccc(S(=O)(=O)N(CC(C)C)C[C@@H](O)[C@H](Cc2ccccc2)NC(=O)O[C@H]2CS(=O)(=O)C[C@H]3O[C@@H]4OCC[C@@H]4[C@@H]23)cc1`: the IC50 in [9] is more than 1000 nM. For the same molecule, the affinity at Protease [10] corresponds to a Ki of 0.6 nM.
For `COc1ccc(S(=O)(=O)N(CC(C)C)C[C@@H](O)[C@H](Cc2ccccc2)NC(=O)O[C@@H]2CS(=O)(=O)C[C@@H]3O[C@H]4OCC[C@H]4[C@@H]32)cc1` the same measures were more than 1000 nM and 10.5 nM.
With `COc1ccc(S(=O)(=O)N(CC(C)C)C[C@@H](O)[C@H](Cc2ccccc2)NC(=O)O[C@H]2CCC[C@H]3O[C@@H]4OCC[C@@H]4[C@@H]23)cc1`, the concentration giving a half-maximal response (EC50) in test [1] amounted to 8 nM; in test [3] it was 16 nM; in [11] it was 12 nM; in test [6] it was 3.6 nM. The “Ratio EC50” value in [2] worked out at 3; in test [4], 2; in test [5], 4; in test [12], 10. This molecule also displayed an IC50 in test [9] of 1.9 nM. The same molecule returned a Ki on Protease [10] of 0.01 nM.
Molecule `COc1ccc(S(=O)(=O)N(CC(C)C)C[C@@H](O)[C@H](Cc2ccccc2)NC(=O)O[C@@H]2CCC[C@@H]3O[C@H]4OCC[C@H]4[C@@H]32)cc1` came in with an IC50 in test [9] of 240 nM. For the same molecule, the inhibitory constant (Ki) on Protease [10] is 0.45 nM.
On to `COc1ccc(S(=O)(=O)N(CC(C)C)C[C@@H](O)[C@H](Cc2ccccc2)NC(=O)O[C@H]2CC(C)(C)C[C@H]3O[C@@H]4OCC[C@@H]4[C@@H]23)cc1`, for which the Ki at Protease [10] worked out at 8.8 nM.
`COc1ccc(S(=O)(=O)N(CC(C)C)C[C@@H](O)[C@H](Cc2ccccc2)NC(=O)O[C@@H]2CC(C)(C)C[C@@H]3O[C@H]4OCC[C@H]4[C@@H]32)cc1`: the Ki at Protease [10] came to 139 nM.
On to `COc1ccc(S(=O)(=O)N(CC(C)C)C[C@@H](O)[C@H](Cc2ccccc2)NC(=O)O[C@H]2CCC[C@H]3O[C@@H]4OCCC[C@@H]4[C@@H]23)cc1`, for which the midpoint of inhibition in test [9], the IC50, lay at 48 nM. At Protease [10], this molecule showed a Ki of 0.41 nM.
Regarding `COc1ccc(S(=O)(=O)N(CC(C)C)C[C@@H](O)[C@H](Cc2ccccc2)NC(=O)O[C@H]2COC[C@H]3O[C@@H]4OCC[C@@H]4[C@@H]23)cc1`, the concentration for a half-maximal effect (EC50) in test [1] was 32.9 nM; in test [11] it was 79.5 nM; in test [6], 8.3 nM. Also, the “Ratio EC50” value is 10 in [2] and 4 in test [4]. Moreover, the IC50 in test [9] was 4.5 nM. Moreover, the Ki on Protease [10] was 0.021 nM.
